Measurements from paper PMC3786144 (Biochimica et biophysica acta, 2013).
Read-outs that look alike come from different tables or passages of the source.

Experiments:
Id1 [1] = assay: Id1 mRNA expression by qPCR in NIH3T3 cells; assay type: cell-based, mouse; conditions: for Id1 RNA levels on serum induction: then 20% serum 0 to 120 minutes; for response of the Id1 gene to serum: data not shown
c-fos = c-fos mRNA expression by qPCR in NIH3T3 cells; assay type: cell-based, mouse; conditions: then 20% serum
How it was run: (§1)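 NIH3T3 cells were starved overnight in 0.2% serum and pretreated 1 hour with test compound. They were then induced with 20% NCS for 0–120 min. RNA was taken up in Tri Reagent, and cDNA was made from 1 μg total RNA with random hexamers. qPCR was normalised to 18s rRNA. Values are means of three experiments ± standard deviations.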

phospho-Smad1/5/8 [2] = assay: Phospho-Smad1/5/8 immunoblot in HCT116 cells; assay type: cell-based; conditions: HCT116, Dorsomorphin 1 μm
How it was run: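 HCT116 cells were starved overnight in 0.2% serum with DMSO or test compound, lysed in passive lysis buffer and cleared at 11,000 × g. Proteins were run by SDS-PAGE and blotted to nitrocellulose. Phospho-Smad1/5/8 primary (1:1000) was applied overnight at 4°C, followed by fluorescent secondary (1:10,000) and infrared imaging. Actin served as loading control.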

phospho-Smad1/5/8 [3] = assay: Phospho-Smad1/5/8 immunoblot in NIH3T3 cells; assay type: cell-based, mouse; conditions: NIH3T3, Dorsomorphin 1μM 1 hour, then serum
Smad1/5/8 = assay: Total Smad1/5/8 immunoblot in NIH3T3 cells; assay type: cell-based, mouse; conditions: NIH3T3, Dorsomorphin 1μM 1 hour, then serum
How it was run: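 Serum-starved NIH3T3 cells were treated 1 hour with DMSO or test compound, then serum-stimulated. Lysis was in passive lysis buffer, followed by SDS-PAGE (10% or 12%) and nitrocellulose transfer with 6% milk block. Phospho-specific or total primaries (1:1000) were applied overnight at 4°C, then fluorescent secondaries (1:10,000) for 1 hour at room temperature, with infrared imaging. Actin served as loading control.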

Id1 [4] = assay: Id1 mRNA expression by qPCR in HCT116 cells; assay type: cell-based; conditions: HCT116, Dorsomorphin 1 μm
How it was run: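 HCT116 cells, kept in DMEM with 10% FBS at 5% CO2, were starved overnight in 0.2% serum with DMSO or test compound. RNA was isolated in Tri Reagent. cDNA was made from 1 μg total RNA with random hexamers. Id1 mRNA was quantified by qPCR normalised to 18s rRNA.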

HCT116 cells = assay: Proliferation of HCT116 cells; assay type: cell-based; conditions: preliminary results
[5] = molecular target: constitutively active ALK3 (Homo sapiens, UniProt P36894, Q233D); assay: Id1 reporter activated by constitutively active ALK3 in NIH3T3 cells; assay type: cell-based; conditions: NIH3T3, Id1 −1150 reporter, AZD0530 100 nM overnight in 0.2% serum
How it was run: (§2)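 NIH3T3 cells, 4 × 10^4 per well, received fresh 10% NCS and were then transfected with 100 ng Renilla SV40 control, 100 ng mouse Id1 −1150 firefly reporter and 25 ng constitutively active ALK. Next day they went into 0.2% serum with 100 nM test compound or DMSO overnight. Dual-luciferase readout; firefly was normalised to Renilla.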

ALK1 = ALK1 (Homo sapiens, UniProt P37023); assay: In vitro kinase reaction; assay type: biochemical
How it was run: (§3)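 Radiometric filter-binding assay with purified recombinant kinase/substrate pairs. Reactions ran with ATP plus 33P-ATP (10 μM final) at 10 test compound concentrations in triplicate, in 20 mM Hepes pH 7.5, 10 mM MgCl2, 1 mM EGTA, 2 mM DTT, 1% DMSO, for 120 min at 25 °C. Products were spotted on P81 paper and washed in 0.75% phosphoric acid. Activity was expressed as % of DMSO control; IC50 came from curve fitting.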

Id1 [6] = conditions: A549 lung carcinoma cell line; cited from earlier work
Smad1/5 = conditions: A549 cells; cited from earlier work
[7] = tested on: constitutively active ALK1; assay: Id1 reporter activated by constitutively active ALK1 in NIH3T3 cells; assay type: cell-based; conditions: NIH3T3, Id1 −1150 reporter, AZD0530 100 nM overnight in 0.2% serum
How it was run: as §2

Id3 = Id3 mRNA expression by qPCR in NIH3T3 cells; assay type: cell-based, mouse; conditions: NIH3T3, AZD0530 100 nM 1 hour, then 20% serum
How it was run: as §1

BMPR-2 = molecular target: T1, BMPR-2 (Homo sapiens, UniProt Q13873); assay: In vitro kinase reaction; assay type: biochemical; conditions: 10 μM ATP, 120 minutes at 25 °C
T1 sequence (Q13873 27-1038): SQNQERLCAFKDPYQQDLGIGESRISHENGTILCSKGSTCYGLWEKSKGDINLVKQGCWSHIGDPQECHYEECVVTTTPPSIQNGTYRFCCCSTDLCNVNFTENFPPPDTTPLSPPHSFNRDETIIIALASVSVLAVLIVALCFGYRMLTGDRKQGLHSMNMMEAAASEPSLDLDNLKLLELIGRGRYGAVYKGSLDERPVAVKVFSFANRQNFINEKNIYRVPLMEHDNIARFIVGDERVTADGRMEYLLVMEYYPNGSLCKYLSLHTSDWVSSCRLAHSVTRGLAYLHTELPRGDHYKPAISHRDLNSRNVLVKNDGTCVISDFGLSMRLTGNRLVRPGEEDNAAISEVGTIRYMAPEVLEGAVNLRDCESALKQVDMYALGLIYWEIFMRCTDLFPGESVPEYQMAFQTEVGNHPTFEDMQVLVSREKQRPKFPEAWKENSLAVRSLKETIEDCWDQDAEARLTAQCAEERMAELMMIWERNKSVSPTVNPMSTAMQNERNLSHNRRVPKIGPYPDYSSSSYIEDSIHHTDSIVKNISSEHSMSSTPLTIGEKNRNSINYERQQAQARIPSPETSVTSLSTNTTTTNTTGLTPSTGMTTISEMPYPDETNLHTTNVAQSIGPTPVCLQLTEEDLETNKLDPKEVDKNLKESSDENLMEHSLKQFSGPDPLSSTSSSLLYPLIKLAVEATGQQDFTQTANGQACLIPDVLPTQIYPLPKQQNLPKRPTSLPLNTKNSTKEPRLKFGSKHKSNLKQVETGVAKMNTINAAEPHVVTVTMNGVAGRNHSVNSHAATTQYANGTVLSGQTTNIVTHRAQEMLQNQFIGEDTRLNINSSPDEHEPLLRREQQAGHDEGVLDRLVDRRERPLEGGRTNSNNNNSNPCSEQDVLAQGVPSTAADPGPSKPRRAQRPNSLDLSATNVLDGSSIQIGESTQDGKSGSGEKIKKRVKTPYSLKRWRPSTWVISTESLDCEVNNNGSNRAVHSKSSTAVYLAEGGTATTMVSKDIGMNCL
How it was run: as §3

Id1 promoter = Id1 promoter luciferase reporter assay in NIH3T3 cells; assay type: cell-based, mouse
c-fos promoter = c-fos promoter luciferase reporter assay in NIH3T3 cells; assay type: cell-based, mouse; conditions: NIH3T3, AZD0530 100 nM 1 hour, then 20% NCS 4 hours
How it was run: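 NIH3T3 cells, 4 × 10^4 per well, were transfected with 100 ng c-fos promoter firefly reporter plus 100 ng SV40-Renilla control. Next day they were starved overnight in 0.2% NCS, treated 1 hour with 100 nM test compound, then induced with 20% NCS for 4 hours. Dual-luciferase assay; firefly was normalised to Renilla.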

ALK3 = ALK3 (Homo sapiens, UniProt P36894); assay: In vitro kinase reaction; assay type: biochemical
How it was run: as §3

[8] = tested on: plasminogen activator inhibitor-1 (PAI-1); assay: PAI-1 mRNA expression by qPCR in NIH3T3 cells; assay type: cell-based, mouse; conditions: NIH3T3, AZD0530 100 nM 1 hour, then 20% serum
How it was run: as §1

Id1 [9] = conditions: MDA-MB-231 breast carcinoma line; cited from earlier work
[10] = NIH3T3, AZD0530 100 nM 1 hour, then 20% NCS 4 hours

ALK1, sequence (P37023 22-503): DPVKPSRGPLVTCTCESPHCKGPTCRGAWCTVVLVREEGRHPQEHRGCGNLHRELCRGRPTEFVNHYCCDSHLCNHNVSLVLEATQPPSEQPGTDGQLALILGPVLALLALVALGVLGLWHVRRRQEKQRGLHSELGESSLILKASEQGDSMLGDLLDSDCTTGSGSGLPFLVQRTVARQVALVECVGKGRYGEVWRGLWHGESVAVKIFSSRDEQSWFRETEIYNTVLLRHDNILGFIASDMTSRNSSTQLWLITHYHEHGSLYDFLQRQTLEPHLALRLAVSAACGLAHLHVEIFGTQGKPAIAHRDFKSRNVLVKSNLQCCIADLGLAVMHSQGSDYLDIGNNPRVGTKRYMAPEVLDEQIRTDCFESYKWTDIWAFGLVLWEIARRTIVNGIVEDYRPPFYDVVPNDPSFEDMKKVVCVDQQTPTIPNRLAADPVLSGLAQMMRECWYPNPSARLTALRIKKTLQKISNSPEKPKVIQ
constitutively active ALK3, sequence (P36894 24-532 Q233D): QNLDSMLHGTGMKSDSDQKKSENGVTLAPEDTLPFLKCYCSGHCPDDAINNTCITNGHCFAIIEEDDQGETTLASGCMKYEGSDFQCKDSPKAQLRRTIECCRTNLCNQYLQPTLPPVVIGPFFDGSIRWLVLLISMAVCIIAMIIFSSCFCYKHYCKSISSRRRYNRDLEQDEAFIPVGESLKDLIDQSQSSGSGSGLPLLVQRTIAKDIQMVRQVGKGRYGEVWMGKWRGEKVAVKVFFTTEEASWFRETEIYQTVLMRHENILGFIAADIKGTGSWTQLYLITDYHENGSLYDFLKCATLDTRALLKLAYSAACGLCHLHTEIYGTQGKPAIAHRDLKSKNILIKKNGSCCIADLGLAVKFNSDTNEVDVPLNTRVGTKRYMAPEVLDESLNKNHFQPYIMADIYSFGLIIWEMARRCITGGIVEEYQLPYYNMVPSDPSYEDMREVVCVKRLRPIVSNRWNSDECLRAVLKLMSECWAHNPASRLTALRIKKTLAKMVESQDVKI
ALK3, sequence (P36894 24-532): as the sequence (P36894 24-532 Q233D) above, with D210Q counted along it

## O=c1cc(N2CCOCC2)oc2c(-c3ccccc3)cccc12 [LY294002]
Id1 [1]; NIH3T3, LY294002 10 μM 1 hour
  Id1 RNA levels on serum induction: unchanged
c-fos; NIH3T3, LY294002 10 μM 1 hour
  c-fos expression on serum induction: little effect

## c1cc(-c2cnn3cc(-c4ccc(OCCN5CCCCC5)cc4)cnc23)ccn1 [Dorsomorphin, dorsomorphin]
phospho-Smad1/5/8 [2]
  phospho-Smad1/5/8 levels: inhibition
phospho-Smad1/5/8 [3]
  phosphorylation of Smad1/5/8: inhibits the phosphorylation
Smad1/5/8
  total level of Smad1/5/8: unchanged
Id1 [4]
  Id1 expression (mRNA): inhibition
Id1 [1]; NIH3T3, Dorsomorphin 1 hour, then 20% NCS 1 hour
  induction of Id1 mRNA in response to serum: strongly inhibited

## Cc1ccc(NC(=O)c2ccc(CN3CCN(C)CC3)cc2)cc1Nc1nccc(-c2cccnc2)n1 [imatinib]
Id1 [1]
  response of the Id1 gene to serum: Neither another Src inhibitor, PP2, nor the BCR-abl inhibitor, imatinib, had any effect

## C[C@@H]1C[C@@H]([C@H](O)CC2CC(=O)NC(=O)C2)C(=O)[C@@H](C)C1 [cycloheximide]
Id1 [1]; NIH3T3, 50 μg/ml cycloheximide, BMP2 (supplemental Fig. S3)
  BMP2 induction of Id1 in the presence of the protein synthesis inhibitor: higher

## CN1CCN(CCOc2cc(OC3CCOCC3)c3c(Nc4c(Cl)ccc5c4OCO5)ncnc3c2)CC1 [AZD0530, saracatinib]
HCT116 cells
  proliferation of HCT116 cells: did not reduce
[5]
  activation of the Id1 promoter by constitutively active ALK3: significantly decreased
ALK1
  IC50: 3 to 30 nM
Id1 [6]
  Id1 expression: inhibit Id1 expression
Smad1/5
  activation of Smad1/5: prevented activation
[7]
  activation of the Id1 promoter by constitutively active ALK1: significantly decreased
Id3
  Id3 expression on serum induction: strongly reduced
BMPR-2
  inhibition of BMPR-2 kinase activity: no inhibition
Id1 promoter; [10]
  Id1 serum induction, promoter activation (−1150 Id1 reporter): complete loss
  serum induction of the 4X BRE-SBE reporter: blocked
c-fos promoter
  serum induction of the c-fos promoter (reporter): little effect
ALK3
  IC50: 3 to 30 nM
[8]
  PAI-1 serum activation (mRNA): decrease in serum activation
Id1 [1]; NIH3T3, AZD0530 100 nM 1 hour, then 20% serum
  Id1 serum induction, mRNA expression: complete loss
c-fos; NIH3T3, AZD0530 100 nM 1 hour
  c-fos induction by serum (mRNA): no effect

## CC(C)(C)n1nc(-c2ccc(Cl)cc2)c2c(N)ncnc21 [PP2]
Id1 [9]
  Id1 expression: inhibited Id1 expression
Id1 [1]
  response of the Id1 gene to serum: Neither another Src inhibitor, PP2, nor the BCR-abl inhibitor, imatinib, had any effect

## O=C(NOC[C@H](O)CO)c1ccc(F)c(F)c1Nc1ccc(I)cc1F [PD0325901]
Id1 [1]; NIH3T3, PD0325901 5 μM 1 hour
  Id1 RNA levels on serum induction: unchanged
c-fos; NIH3T3, PD0325901 5 μM 1 hour
  c-fos expression on serum induction: dramatically decreased

B1: Noggin: BMP antagonist noggin (protein, UniProt Q13253 28-232, looked up)
Noggin: QHYLHIRPAPSDNLPLVDLIEHPDPIFDPKEKDLNETLLRSLLGGHYDPGFMATSPPEDRPGGGGGAAGGAEDLAELDQLLRQRPSGAMPSEIKGLEFSEGLAQGKKQRLSKKLRRKLQMWLWSQTFCPVLYAWNDLGSRFWPRYVKVGSCFSKRSCSVPEGMVCKPSKSVHLTVLRWRCQRRGGQRCGWIPIQYPIISECKCSC
Id1 promoter; NIH3T3, mId1 −1150 reporter, noggin during serum-starvation, 20% serum
  serum activation of the Id1 promoter (reporter assay): abolished serum activation
Id1 [1]; NIH3T3, 100 ng/ml noggin during serum-starvation, 20% serum
  serum induction of Id1 mRNA: abolished serum induction
